This passage reports GI50 results from ChEMBL document CHEMBL1955815, “The synthesis of ethacrynic acid thiazole derivatives as glutathione S-transferase pi inhibitors” (2012).

Each structure is given as a SMILES string.

In the experiment the test system is HL-60. The experiment can be described thus: Growth inhibition of human HL60 cells after 72 hrs by trypan blue staining. Conditions: HL-60, 72 h. The experiment is classed as functional. In short, it runs like this: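 HL-60 cells kept in RPMI-1640 with 10% heat-inactivated FBS, penicillin/streptomycin and L-glutamine at 37 °C, 5% CO2. Seeded at 4×10^4/mL in 24-well plates and exposed to a range of concentrations for 72 h. Trypan blue-positive and -negative cells were both counted. Inhibition = (1−Nt/Nc)×100%, and GI50 is the concentration giving half-maximal growth inhibition versus untreated cells.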
In turn, `C=C(C)C(=O)c1ccc(OCc2nc(-c3ccc([N+](=O)[O-])cc3)cs2)c(C)c1C` yielded a concentration for 50% growth inhibition (GI50) of 5100 nM. As for `C=C(CC)C(=O)c1ccc(OCc2nc(-c3ccc([N+](=O)[O-])cc3)cs2)c(Cl)c1Cl`, growth was halved (GI50) at 1000 nM. As for `C=C(CC)C(=O)c1ccc(OCC(=O)O)c(Cl)c1Cl` [ETHACRYNIC ACID], it took 44200 nM to inhibit growth by half (GI50). In the case of `C=C(CC)C(=O)c1ccc(OCc2nc(-c3ccc(C(F)(F)F)cc3)cs2)c(Cl)c1Cl` it was 1600 nM. In the case of `C=C(C)C(=O)c1ccc(OCc2nc(-c3ccccc3)cs2)cc1Cl`, the GI50 was 6400 nM. In the case of `C=C(CC)C(=O)c1ccc(OCc2nc(-c3ccc(C(F)(F)F)cc3)cs2)cc1Cl` it was 2000 nM. In the case of `C=C(CC)C(=O)c1ccc(OCc2nc(-c3ccc([N+](=O)[O-])cc3)cs2)cc1Cl` it was 800 nM. Turning to `C=C(C)C(=O)c1ccc(OCc2nc(-c3ccc([N+](=O)[O-])cc3)cs2)cc1Cl`, the GI50 was determined as 5900 nM. The compound `C=C(CC)C(=O)c1ccc(OCc2nc(-c3ccc([N+](=O)[O-])cc3)cs2)c(C)c1C` had a GI50 of 3600 nM. Next, `C=C(C)C(=O)c1ccc(OCc2nc(-c3ccc(C(F)(F)F)cc3)cs2)cc1Cl`: 1400 nM. Next, `C=C(C)C(=O)c1ccc(OCc2nc(-c3ccccc3)cs2)cc1C`: 4700 nM. Next, `C=C(CC)C(=O)c1ccc(OCc2nc(-c3ccc4ccccc4c3)cs2)c(Cl)c1Cl`: 3600 nM. For `C=C(CC)C(=O)c1ccc(OCc2nc(-c3ccc(C(F)(F)F)cc3)cs2)c(C)c1C`, it took 1500 nM to inhibit growth by half (GI50). On to `C=C(C)C(=O)c1ccc(OCc2nc(-c3ccc4ccccc4c3)cs2)c(C)c1C`, for which the concentration for 50% growth inhibition (GI50) came to 2300 nM. Next, `C=C(C)C(=O)c1ccc(OCc2nc(-c3ccccc3)cs2)c(C)c1C`: 3400 nM; `C=C(C)C(=O)c1ccc(OCc2nc(-c3ccc(C(F)(F)F)cc3)cs2)c(C)c1C`: 3100 nM.

In turn, `C=C(CC)C(=O)c1ccc(OCc2nc(-c3ccc4ccccc4c3)cs2)c(C)c1C` returned a GI50 of 2000 nM. In the case of `C=C(C)C(=O)c1ccc(OCc2nc(-c3ccc4ccccc4c3)cs2)cc1Cl` it was 2900 nM.

Turning to `C=C(CC)C(=O)c1ccc(OCc2nc(-c3ccc4ccccc4c3)cs2)cc1Cl`, halving of growth (GI50) required 900 nM.
